Active and inactive are the calls of the source. No cut-off for these calls is given here.
Columns and labels:
Presenilin-1 [1] = target: T1, Presenilin-1 (Homo sapiens, UniProt P49768); assay: Inhibition of wild-type human presenilin-1 stably overexpressed in CHO cells co-expressing wild-type human amyloid precursor protein assessed as inhibition of amyloid beta 42 formation after 24 hrs by ELISA; format: cell-based
Presenilin-1 [2] = target: T1, Presenilin-1; assay: Activation of wild-type human presenilin-1 stably overexpressed in CHO cells co-expressing wild-type human amyloid precursor protein assessed as amyloid beta 38 formation after 24 hrs by ELISA; format: cell-based
[3] = target: T2, Peroxisome proliferator-activated receptor gamma (Homo sapiens, UniProt P37231); assay: Activation of human PPARgamma ligand binding domain expressed in COS7 cells by dual luciferase reporter gene assay; format: cell-based, COS-7
T2 sequence (P37231 whole entry): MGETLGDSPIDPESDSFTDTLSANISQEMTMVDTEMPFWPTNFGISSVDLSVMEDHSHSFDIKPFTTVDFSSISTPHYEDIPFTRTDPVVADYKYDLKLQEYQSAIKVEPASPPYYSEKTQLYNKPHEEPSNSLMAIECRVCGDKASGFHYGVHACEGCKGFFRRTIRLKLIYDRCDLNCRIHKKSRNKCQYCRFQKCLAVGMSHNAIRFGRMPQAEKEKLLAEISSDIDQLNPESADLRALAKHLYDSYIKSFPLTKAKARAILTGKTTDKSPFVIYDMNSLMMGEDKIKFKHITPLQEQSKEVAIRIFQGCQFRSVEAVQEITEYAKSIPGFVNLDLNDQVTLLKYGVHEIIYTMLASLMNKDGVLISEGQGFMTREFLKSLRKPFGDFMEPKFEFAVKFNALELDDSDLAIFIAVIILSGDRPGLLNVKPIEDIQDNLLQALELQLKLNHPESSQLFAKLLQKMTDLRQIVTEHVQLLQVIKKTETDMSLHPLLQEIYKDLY

[4] = target: T3, Peroxisome proliferator-activated receptor gamma (Homo sapiens) (UniProt P37231); assay: Activation of human PPARgamma ligand binding domain expressed in COS7 cells by dual luciferase reporter gene assay relative to 1 uM pioglitazone; format: cell-based; conditions: COS-7
T3 sequence (whole entry): T2 sequence (P37231 whole entry)

[5] = target: T4, Polyunsaturated fatty acid 5-lipoxygenase (Homo sapiens, UniProt P09917); assay: Inhibition of 5-LO in human PMNL assessed as reduction in 5-LO product formation pre-incubated for 15 mins before addition of arachidonic acid substrate by HPLC analysis
T4 sequence (P09917 whole entry): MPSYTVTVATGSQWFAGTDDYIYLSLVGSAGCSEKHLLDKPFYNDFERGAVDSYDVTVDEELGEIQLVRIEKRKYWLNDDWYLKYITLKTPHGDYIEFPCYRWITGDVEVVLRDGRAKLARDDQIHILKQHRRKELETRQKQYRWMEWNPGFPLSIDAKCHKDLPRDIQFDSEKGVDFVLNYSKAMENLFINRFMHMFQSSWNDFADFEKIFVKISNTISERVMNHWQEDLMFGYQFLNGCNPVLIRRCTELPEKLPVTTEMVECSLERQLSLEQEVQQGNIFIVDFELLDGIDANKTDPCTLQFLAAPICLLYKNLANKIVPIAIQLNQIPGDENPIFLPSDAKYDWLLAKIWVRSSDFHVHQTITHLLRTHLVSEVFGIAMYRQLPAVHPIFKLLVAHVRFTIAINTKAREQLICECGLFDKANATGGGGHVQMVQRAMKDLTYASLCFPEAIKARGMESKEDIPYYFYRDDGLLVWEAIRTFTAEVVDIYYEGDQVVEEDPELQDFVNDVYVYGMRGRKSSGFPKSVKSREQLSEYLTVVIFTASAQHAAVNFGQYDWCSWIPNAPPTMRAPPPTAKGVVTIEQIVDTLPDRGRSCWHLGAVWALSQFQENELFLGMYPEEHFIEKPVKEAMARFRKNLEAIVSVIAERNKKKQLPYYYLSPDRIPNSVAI

[6] = target: T5, Prostaglandin G/H synthase 1 (Ovis aries) (UniProt P05979); assay: Inhibition of ovine COX1-mediated 12-HHT formation assessed as remaining activity at 10 uM preincubated for 5 mins before arachidonic acid addition by HPLC analysis
T5 sequence (whole entry): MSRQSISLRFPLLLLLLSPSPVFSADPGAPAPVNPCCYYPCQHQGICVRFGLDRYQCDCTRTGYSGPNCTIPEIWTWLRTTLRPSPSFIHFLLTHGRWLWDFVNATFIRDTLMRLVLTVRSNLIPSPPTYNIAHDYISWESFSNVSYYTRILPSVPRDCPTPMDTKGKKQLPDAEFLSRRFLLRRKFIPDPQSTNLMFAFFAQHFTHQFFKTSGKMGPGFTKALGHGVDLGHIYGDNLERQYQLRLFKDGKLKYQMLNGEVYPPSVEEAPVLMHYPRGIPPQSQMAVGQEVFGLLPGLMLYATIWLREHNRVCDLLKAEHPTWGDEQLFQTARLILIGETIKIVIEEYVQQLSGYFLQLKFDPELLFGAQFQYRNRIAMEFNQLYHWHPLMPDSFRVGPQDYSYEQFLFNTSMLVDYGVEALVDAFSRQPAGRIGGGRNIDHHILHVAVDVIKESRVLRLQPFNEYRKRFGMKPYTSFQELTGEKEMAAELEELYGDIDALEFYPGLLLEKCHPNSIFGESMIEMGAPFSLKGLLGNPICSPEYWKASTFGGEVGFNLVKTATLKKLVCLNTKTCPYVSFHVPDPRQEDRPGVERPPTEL
Procedure, shortened: (§1)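 Cell-free enzyme assays. Data given either as IC50 or as remaining enzyme activity at 10 µM test concentration.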

[7] = target: T6, Prostaglandin G/H synthase 2 (Homo sapiens) (UniProt P35354); assay: Inhibition of human recombinant COX2-mediated 12-HHT formation assessed as remaining activity at 10 uM preincubated for 5 mins before arachidonic acid addition by HPLC analysis; procedure, shortened: as §1
T6 sequence (whole entry): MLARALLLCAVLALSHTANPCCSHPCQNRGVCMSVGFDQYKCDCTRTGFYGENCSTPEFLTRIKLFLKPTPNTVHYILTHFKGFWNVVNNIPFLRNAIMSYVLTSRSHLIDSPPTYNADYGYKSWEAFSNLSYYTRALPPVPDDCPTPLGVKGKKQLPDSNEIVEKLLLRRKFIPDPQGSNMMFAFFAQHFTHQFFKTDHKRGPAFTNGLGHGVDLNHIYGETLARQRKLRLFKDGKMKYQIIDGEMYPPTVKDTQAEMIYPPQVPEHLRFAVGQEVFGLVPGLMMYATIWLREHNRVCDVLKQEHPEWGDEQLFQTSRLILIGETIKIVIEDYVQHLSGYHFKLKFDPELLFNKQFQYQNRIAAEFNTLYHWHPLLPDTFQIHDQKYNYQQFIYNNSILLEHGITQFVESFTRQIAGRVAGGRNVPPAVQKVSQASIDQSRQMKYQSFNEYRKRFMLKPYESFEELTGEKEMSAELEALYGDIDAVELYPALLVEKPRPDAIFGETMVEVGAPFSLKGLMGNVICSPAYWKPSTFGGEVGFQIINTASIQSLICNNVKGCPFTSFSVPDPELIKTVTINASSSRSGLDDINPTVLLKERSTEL

[8] = Cytotoxicity against CHO cells assessed as cell viability up to 30 uM after 24 hrs by alamar blue assay; format: cell-based, Cricetulus griseus; conditions: chinese hamster, read-out: Activity
Prostaglandin E synthase = target: T7, Prostaglandin E synthase (Homo sapiens, UniProt O14684); assay: Inhibition of mPGES-1-mediated PGE2 formation in interleukin-1beta-stimulated human A549 microsomal membranes preincubated for 15 mins before PGH2 addition by RP-HPLC analysis
T7 sequence (O14684 whole entry): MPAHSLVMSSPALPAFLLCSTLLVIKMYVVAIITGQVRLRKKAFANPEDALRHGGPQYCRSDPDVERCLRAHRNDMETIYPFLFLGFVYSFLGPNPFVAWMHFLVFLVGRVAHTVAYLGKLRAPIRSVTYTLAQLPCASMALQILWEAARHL

[9] = target: T8, Prostaglandin G/H synthase 1 (Ovis aries, UniProt P05979); assay: Inhibition of ovine COX1-mediated 12-HHT formation preincubated for 5 mins before arachidonic acid addition by HPLC analysis; procedure, shortened: as §1
T8 sequence (P05979 whole entry): T5 sequence (whole entry)

[10] = target: T9, Prostaglandin G/H synthase 2 (Homo sapiens, UniProt P35354); assay: Inhibition of human recombinant COX2-mediated 12-HHT formation preincubated for 5 mins before arachidonic acid addition by HPLC analysis; procedure, shortened: as §1
T9 sequence (P35354 whole entry): T6 sequence (whole entry)

[11] = target: T3, Peroxisome proliferator-activated receptor gamma (Homo sapiens); assay: Activation of human PPARgamma ligand binding domain expressed in COS7 cells at 10 uM by dual luciferase reporter gene assay; format: cell-based; conditions: COS-7
[12] = Cytotoxicity against human Jurkat cells assessed as reduction in cell viability up to 30 uM after 24 to 48 hrs by MTT assay; format: cell-based; conditions: read-out: INH
[13] = target: Neurogenic locus notch homolog protein 1 (Homo sapiens, UniProt P46531); assay: Inhibition of NOTCH-1 signaling (unknown origin) expressed in CHO cells at 5 to 50 uM after 24 hrs by dual luciferase reporter gene assay; format: cell-based
Chain of Neurogenic locus notch homolog protein 1 (P46531 whole entry): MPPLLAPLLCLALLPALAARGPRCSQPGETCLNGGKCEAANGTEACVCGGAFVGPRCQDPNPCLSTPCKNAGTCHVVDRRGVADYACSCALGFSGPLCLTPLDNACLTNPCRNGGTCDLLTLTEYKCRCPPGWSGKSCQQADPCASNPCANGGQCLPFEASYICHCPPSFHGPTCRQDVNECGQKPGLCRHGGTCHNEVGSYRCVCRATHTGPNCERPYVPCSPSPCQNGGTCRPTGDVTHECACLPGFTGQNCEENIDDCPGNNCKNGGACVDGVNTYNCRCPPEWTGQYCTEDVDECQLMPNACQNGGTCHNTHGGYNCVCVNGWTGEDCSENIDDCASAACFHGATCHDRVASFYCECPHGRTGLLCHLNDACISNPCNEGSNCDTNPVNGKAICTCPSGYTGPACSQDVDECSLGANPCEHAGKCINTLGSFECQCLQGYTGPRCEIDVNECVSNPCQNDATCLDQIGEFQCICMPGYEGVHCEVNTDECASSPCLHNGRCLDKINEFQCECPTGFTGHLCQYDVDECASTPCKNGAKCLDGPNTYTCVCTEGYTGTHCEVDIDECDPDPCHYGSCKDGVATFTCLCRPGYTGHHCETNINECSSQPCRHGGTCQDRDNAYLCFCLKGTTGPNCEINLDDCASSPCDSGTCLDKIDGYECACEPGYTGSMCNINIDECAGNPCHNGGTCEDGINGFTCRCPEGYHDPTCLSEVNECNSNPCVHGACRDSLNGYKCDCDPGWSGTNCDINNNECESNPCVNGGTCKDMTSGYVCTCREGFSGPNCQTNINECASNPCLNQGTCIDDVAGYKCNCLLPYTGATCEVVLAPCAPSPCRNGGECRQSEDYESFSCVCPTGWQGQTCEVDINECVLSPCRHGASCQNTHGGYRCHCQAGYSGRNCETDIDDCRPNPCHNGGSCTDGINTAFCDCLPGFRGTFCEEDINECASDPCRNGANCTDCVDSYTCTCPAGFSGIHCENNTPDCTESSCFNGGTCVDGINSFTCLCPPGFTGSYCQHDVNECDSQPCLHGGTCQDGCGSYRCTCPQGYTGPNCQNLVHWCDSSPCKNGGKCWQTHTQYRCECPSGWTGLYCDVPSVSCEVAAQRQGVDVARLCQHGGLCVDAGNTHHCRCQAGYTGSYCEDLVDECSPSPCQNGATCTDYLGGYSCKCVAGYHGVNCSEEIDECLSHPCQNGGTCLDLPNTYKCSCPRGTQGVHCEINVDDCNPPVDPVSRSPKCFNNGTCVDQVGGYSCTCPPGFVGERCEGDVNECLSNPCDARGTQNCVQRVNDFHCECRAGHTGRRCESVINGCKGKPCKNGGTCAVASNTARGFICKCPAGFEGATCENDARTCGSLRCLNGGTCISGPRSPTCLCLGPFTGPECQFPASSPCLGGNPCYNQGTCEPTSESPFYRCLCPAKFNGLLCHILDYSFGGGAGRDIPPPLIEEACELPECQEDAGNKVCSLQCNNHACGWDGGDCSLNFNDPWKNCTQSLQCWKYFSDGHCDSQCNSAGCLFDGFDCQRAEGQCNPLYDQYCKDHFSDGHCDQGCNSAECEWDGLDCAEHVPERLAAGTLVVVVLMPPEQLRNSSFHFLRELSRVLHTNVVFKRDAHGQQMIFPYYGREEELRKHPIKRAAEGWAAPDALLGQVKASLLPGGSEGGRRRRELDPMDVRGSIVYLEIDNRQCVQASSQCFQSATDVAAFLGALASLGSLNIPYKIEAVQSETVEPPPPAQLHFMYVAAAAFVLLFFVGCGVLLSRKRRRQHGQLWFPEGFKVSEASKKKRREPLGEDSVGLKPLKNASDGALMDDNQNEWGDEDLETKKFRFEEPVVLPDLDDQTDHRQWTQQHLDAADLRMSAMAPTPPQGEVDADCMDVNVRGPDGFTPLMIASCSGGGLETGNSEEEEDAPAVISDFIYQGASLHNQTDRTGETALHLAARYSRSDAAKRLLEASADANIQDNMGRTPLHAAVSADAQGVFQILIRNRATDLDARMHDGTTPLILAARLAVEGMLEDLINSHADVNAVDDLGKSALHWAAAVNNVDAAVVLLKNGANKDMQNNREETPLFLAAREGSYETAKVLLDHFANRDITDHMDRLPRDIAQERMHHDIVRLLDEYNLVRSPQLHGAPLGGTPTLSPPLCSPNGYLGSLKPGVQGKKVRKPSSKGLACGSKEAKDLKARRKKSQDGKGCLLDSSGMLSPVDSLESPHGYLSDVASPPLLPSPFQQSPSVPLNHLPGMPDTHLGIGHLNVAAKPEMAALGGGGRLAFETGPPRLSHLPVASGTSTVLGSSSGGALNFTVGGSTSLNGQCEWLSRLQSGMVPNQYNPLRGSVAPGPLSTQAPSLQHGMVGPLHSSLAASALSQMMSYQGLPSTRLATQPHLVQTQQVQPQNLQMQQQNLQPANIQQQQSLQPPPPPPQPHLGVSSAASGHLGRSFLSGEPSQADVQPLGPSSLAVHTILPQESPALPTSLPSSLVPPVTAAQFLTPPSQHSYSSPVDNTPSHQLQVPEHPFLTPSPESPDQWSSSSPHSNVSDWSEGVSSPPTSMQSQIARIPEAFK
Procedure, shortened: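 Dual luciferase Notch reporter read-out in CHO cells. Test compounds were run at 5–50 µM. The γ-secretase inhibitor LY-411575 was run at 0.5 µM as the reference treatment.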

IC50 (Presenilin-1 [1])	EC50 (Presenilin-1 [2])	EC50 ([3]; read-out: EC50)	max activation [4]	IC50 ([5]; read-out: IC50)	Activity [6]	Activity [7]	IC50 (Prostaglandin E synthase)	IC50 [9]	IC50 [10]	IC50 [5]	Activity [11]	EC50 ([3]; cos-7)	inhibition (INH) [13]	SMILES	viability at 24 h [8]	cytotoxicity [12]
11.9 µM	12 µM			5.7 µM							26%			CCCC/C(=C\c1cc(-c2ccccc2)ccc1OCc1ccc(C(F)(F)F)cc1)C(=O)O		
19.3 µM	14.1 µM	11.7 µM	108%	0.55 µM	86.6%	84.8%	5.6 µM	> 10 µM	> 10 µM					CCCC/C(=C\c1cc(OCc2ccccc2)ccc1OCc1ccc(C(F)(F)F)cc1)C(=O)O		
4.1 µM	2.5 µM	12.9 µM	56%	0.75 µM	69.5%	77.7%	5 µM	> 10 µM	> 10 µM					CCCC/C(=C\c1cc(OC/C=C/c2ccccc2)ccc1OCc1ccc(C(F)(F)F)cc1)C(=O)O		
0.63 µM	1.17 µM			0.2 µM	69%	84.2%	3 µM	> 10 µM	> 10 µM		17%		Not Active	CCCC/C(=C\c1cc(OCc2ccc3nc(C(F)(F)F)cc(OC)c3c2)ccc1OCc1ccc(C(F)(F)F)cc1)C(=O)O	> 50%	
1 µM	1.1 µM	2.16 µM	158%	1.7 µM	58%	75.3%	2.5 µM	> 10 µM	> 10 µM				Not Active	CCCC/C(=C\c1cc(OCC2CCC(C(F)(F)F)CC2)ccc1OCc1ccc(C(F)(F)F)cc1)C(=O)O (stereo not drawn)	> 50%	

The next lines start with the compound.

SMILES	IC50 (Presenilin-1 [1])	EC50 (Presenilin-1 [2])	EC50 ([3]; read-out: EC50)	max activation [4]	IC50 ([5]; read-out: IC50)	Activity [6]	Activity [7]	IC50 (Prostaglandin E synthase)	IC50 [9]	IC50 [10]	IC50 [5]	Activity [11]	EC50 ([3]; cos-7)	inhibition (INH) [13]	viability at 24 h [8]	cytotoxicity [12]
CCCC/C(=C\c1cc(OCc2cc(C(F)(F)F)cc(C(F)(F)F)c2)ccc1OCc1ccc(C(F)(F)F)cc1)C(=O)O	0.79 µM	1 µM	4.64 µM	103%	0.3 µM	62.4%	77.3%	> 10 µM	> 10 µM	> 10 µM					> 50%	
CCCC/C(=C\c1cc(O)ccc1OCc1ccc(C(F)(F)F)cc1)C(=O)O	> 40 µM	> 40 µM									Not Active	48%				
CCCC/C(=C\c1cc(OCc2cc3ccccc3s2)ccc1OCc1ccc(C(F)(F)F)cc1)C(=O)O	4.6 µM	2.1 µM		inactive	0.7 µM	67.4%	91.7%	9.2 µM	> 10 µM	> 10 µM			Not Active			> 50%
CCCC/C(=C\c1cc(OCc2ccc(Cl)c(Cl)c2)ccc1OCc1ccc(C(F)(F)F)cc1)C(=O)O	2 µM	3.2 µM	2.11 µM	56%	0.3 µM	59.4%	73.3%	1.6 µM	> 10 µM	> 10 µM						

Reference: ChEMBL document CHEMBL3397016, “SAR-studies of γ-secretase modulators with PPARγ-agonistic and 5-lipoxygenase-inhibitory activity for Alzheimer's disease” (Bioorg Med Chem Lett, 2015)
